Published values from different studies.
Each line is one published result; the experiments were not run side by side.
Target: Dual specificity mitogen-activated protein kinase kinase 7 (MAP2K7, Homo sapiens, UniProt O14733)
Sequence (O14733 1-419, as in one of the studies): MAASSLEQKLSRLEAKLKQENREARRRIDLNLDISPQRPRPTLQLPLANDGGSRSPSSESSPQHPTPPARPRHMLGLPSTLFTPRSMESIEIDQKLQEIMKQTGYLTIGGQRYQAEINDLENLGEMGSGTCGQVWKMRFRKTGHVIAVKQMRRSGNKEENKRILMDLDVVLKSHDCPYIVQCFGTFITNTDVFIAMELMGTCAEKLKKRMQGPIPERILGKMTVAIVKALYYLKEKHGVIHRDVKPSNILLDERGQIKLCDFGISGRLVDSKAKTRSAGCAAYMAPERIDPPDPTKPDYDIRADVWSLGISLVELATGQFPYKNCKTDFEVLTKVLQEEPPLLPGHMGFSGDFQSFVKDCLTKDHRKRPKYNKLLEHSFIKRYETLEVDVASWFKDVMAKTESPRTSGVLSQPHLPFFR

Compound	test	conditions	remaining binding [%]
COc1ccnn2ncc(-c3ccnc(N(C)C)n3)c12	binding	1 µM	73
COc1ncc2cc3ccccc3nc2c1C#N	cell-free assay, competition with immobilised ligand	5 µM	95
O=C(NCC1CCOCC1)c1n[nH]cc1NC(=O)c1c(F)cccc1F	binding, competition with immobilised ligand	1 µM	84
O=S(=O)(NC1CCC(c2cc(F)ccc2F)(S(=O)(=O)c2ccc(Cl)cc2)CC1)C(F)(F)F (centres unmarked)	cell-free assay, competition with immobilised ligand	1 µM	100
COc1cnc(Nc2cccc(S(N)(=O)=O)c2)nc1N1CCN(c2ccccc2)C(=O)C1	binding, competition with immobilised ligand	1 µM	92
CN(CCCC(F)(F)F)c1nccc(-c2cnn3ncccc23)n1	binding	1 µM	100
CN(C)CC#Cc1ccc(OCCCc2sc(N3CCc4cccc(C(=O)Nc5nc6ccccc6s5)c4C3)nc2C(=O)O)c(F)c1	cell-free assay, competition with immobilised ligand	1 µM	69
c1cncc(-c2cccc(Nc3nccc(NC4CCCCC4)n3)c2)c1	binding, competition with immobilised ligand	10 µM	100
CN(c1ccnc(CNc2nc(Nc3ccc4c(c3)CC(=O)N4)ncc2C(F)(F)F)n1)S(C)(=O)=O	cell-free assay, competition with immobilised ligand	1 µM	73
C[C@@H]1CCN(c2nccc(-c3cnn4ncccc34)n2)C1	binding	1 µM	100
Cc1cnc(Nc2ccc(C(=O)N3CCC(N4CCCC4)CC3)cc2)nc1-c1cc2ccccc2s1	binding, competition with immobilised ligand	1 µM	81
CN(C)c1ncc(F)c(-c2cnn3ncccc23)n1	binding	1 µM	88
C[C@@H](c1cccc(C#N)c1)n1cc(Cl)cc(C(N)=O)c1=N	cell-free assay, competition with immobilised ligand	1 µM	99
O=C(c1ccc(Nc2nccc(-c3cc4ccccc4s3)n2)cc1)N1CCC(N2CCCC2)CC1	binding, competition with immobilised ligand	1 µM	26
Cc1c(NC(=O)c2cc(C(N)=O)nc3cc(F)ccc23)c(C(F)(F)F)nn1Cc1ccc(C#N)cc1	cell-free assay, competition with immobilised ligand	1 µM	79
CN(c1nccc(-c2cnn3ncccc23)n1)C1CC1	binding	1 µM	100
Cc1nc(N2CC[C@@H](O)C2)ncc1-c1cc(C(F)(F)F)cc2[nH]ncc12	binding, competition with immobilised ligand	1 µM	64
CN(C)c1nccc(-c2cnc3ncccn23)n1	binding	1 µM	88
CNC(=O)[C@@H]1CC[C@@H](n2c(-c3ccc4cnccc4c3)nc3ccc(C(=O)NCc4cccc(C(N)=O)c4)cc32)C1	binding, competition with immobilised ligand	1 µM	100
O=C(NCCCN1CCOCC1)c1ccc(Nc2ncc(Cl)c(-c3ccc(Cl)s3)n2)cc1	binding, competition with immobilised ligand	1 µM	87
